In the library only some 2.2% were active in any assay of this set; here they are far more common.
CAL PDZ FP-1: untagged CAL PDZ binding inhibitors, primary screen, biochemical, fluorescence polarization, HTS; Golgi-associated PDZ and coiled-coil motif-containing protein (Homo sapiens), Q9HD26; purified CAL PDZ, TMR-peptide fluorescence polarization, 1 h; inhibition, % at 24.9 µM; actives 0.92% (n = 300,000); AID 602252, 2012;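 active = mean inhibition of at least 30% with at least half of replicates also reaching 30%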;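 note: 0% = DMSO neutral control and 100% = excess unlabeled competitor peptide PRC23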
dFosB act: activators of delta FosB homodimer, primary screen, biochemical, fluorescence polarization, TAMRA-CDK5 oligo, single point; activation, % at 25 µM; AID 493131, 2011; actives 0.99% (n = 340,000); purified delta FosB; percent of positive-control signal above neutral wells;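 active = mean activation above about 17%, with every replicate also reaching it, limit read from the data, passing the limit was not always enough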
Target sequence (P13346 whole entry, looked up): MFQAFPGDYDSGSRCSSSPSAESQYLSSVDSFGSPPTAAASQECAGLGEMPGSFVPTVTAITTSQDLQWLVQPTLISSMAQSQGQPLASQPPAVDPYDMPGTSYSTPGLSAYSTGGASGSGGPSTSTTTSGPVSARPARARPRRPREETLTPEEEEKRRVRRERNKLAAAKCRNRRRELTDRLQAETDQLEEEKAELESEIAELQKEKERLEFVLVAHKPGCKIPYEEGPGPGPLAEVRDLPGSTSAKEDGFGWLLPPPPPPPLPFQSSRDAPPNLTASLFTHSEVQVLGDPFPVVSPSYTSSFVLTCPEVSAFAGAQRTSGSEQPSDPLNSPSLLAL
Dyrk1A ADPGlo: rat Dyrk1A kinase inhibitors, primary screen, biochemical, single point, plate reader; ADP-Glo luminescence, NFATc1 peptide; inhibition, % at 12.5 µM; actives 0.43% (n = 310,000); in the data active = inhibition above about 50%;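 note: plate controls were vehicle with enzyme for no effect and no enzyme for full effect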
CAL PDZ FP-2: CAL PDZ peptide-binding inhibitors, primary screen, biochemical, fluorescence polarization, Cer-tagged CAL PDZ, HTS | Golgi-associated PDZ and coiled-coil motif-containing protein (Homo sapiens), Q9HD26 | purified CAL PDZ, TMR-peptide fluorescence polarization, 1 h | inhibition, % at 20 µM | actives 0.02% (n = 330,000);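 active = highest replicate inhibition of at least 40%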;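 note: plate controls were DMSO neutral control wells for no effect and unlabeled competitor peptide control wells for full effect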
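Control set: unlabelled peptide and DMSO controls / Material: purified CerCALP PDZ construct / Timing: 1 h incubation at room temperature before polarization reading / Doses: 20 µM, one dose / Detection: fluorescence polarization (mP)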
Rtt109 HAT inh: inhibitors of C. albicans Rtt109/Vps75 HAT, primary screen, biochemical, ThioGlo CoA-SH fluorescence, plate reader; purified Rtt109/Vps75, 4 h; inhibition, % at 34.9 µM; actives 0.16% (n = 330,000);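 active = inhibition of at least 50% in every replicate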
CDK5 p35 inh: inhibitors of human CDK5/p35 kinase, primary screen, biochemical, single concentration | Cyclin-dependent kinase 5 (Homo sapiens) + Cyclin-dependent kinase 5 activator 1 (Homo … | Recombinant CDK5/p35, ADP-Glo luminescence, 60 min | inhibition, % at 10 µM | actives 0.01% (n = 330,000) | AID 488839, 2010;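 active = highest replicate inhibition of at least 50% and at least 75% of replicates reaching 50%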;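 note: plate controls were DMSO neutral control for no effect and GW8510 at 10 µM for full effect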
Active calls of the source: *; ? = inconclusive; . = not tested or not shown.

SMILES | CAL PDZ FP-1 | dFosB act | Dyrk1A ADPGlo | CAL PDZ FP-2 | Rtt109 HAT inh | CDK5 p35 inh
COc1ccc(OC)c(NC(=O)CSc2nnnn2-c2ccc3c(c2)OCO3)c1 | 0 | 1 | . | -2 | . | 4
COc1cc(OC)cc(C(=O)Nc2ccc(S(=O)(=O)Nc3ccccn3)cc2)c1 | 33* | 9 | -9 | 0 | 3 | 0
O=C(N/N=C/c1cc(Br)ccc1O)c1ccncc1 | 113* | -9 | -2 | . | 0 | 1
CC(=O)c1cccc(NS(=O)(=O)c2ccc(C(=O)Nc3ccccc3)cc2)c1 | -1 | -6 | 0 | 0 | 1 | 0
COc1ccc(CNC(=S)Nc2ccc(Br)cc2)cc1 | -2 | -3 | 4 | -1 | 0 | 0
Cc1cc(N2C(=O)C=CC2=O)c([N+](=O)[O-])cc1C | 2 | -9 | 3 | -2 | 116* | 6
NC(=S)N=Nc1ccc(NN=C(N)N)cc1 | 0 | 29* | 6 | 0 | ? | 4
COc1ccc(Cl)cc1NC(=O)C(C)OC(=O)c1ccc(NS(=O)(=O)c2ccc3[nH]c(=O)[nH]c3c2)cc1 (stereo not given) | -14 | -2 | . | -3 | -18 | 0
C[C@@H](CN1CCC[C@H]1CN1C(N)=NC[C@@H]1Cc1ccccc1)N1C[C@@H](Cc2ccccc2)N(CCc2ccc(Cl)c(Cl)c2)C1=N | -1 | 6 | 9 | 11 | 59* | 2
COc1ccc(-n2nc(C(=O)NCC(=O)N3CCN(c4ccccn4)CC3)c3ccccc3c2=O)c(OC)c1 | 43* | -4 | 1 | -2 | 2 | -3
COc1cccc(C2c3[nH]c4ccccc4c3C[C@H]3C(=O)N(C4CC4)CC(=O)N23)c1 (stereo not given in full) | -2 | -7 | -2 | 0 | -3 | 2
O=C(Cn1cc([N+](=O)[O-])cn1)NCc1ccccc1 | 43* | 0 | 3 | 0 | 3 | 1
COc1ccccc1NC(=O)C(C)OC(=O)CCNS(=O)(=O)c1ccc(C)c(C)c1 (stereo not given) | -2 | -7 | -7 | -2 | 1 | 0
CSCCC(NC(=O)COc1cccc2ccccc12)C(=O)O (stereo not given) | 70* | 1 | 4 | 0 | 2 | -1
O=C(Nc1ccc(F)cc1)Nc1ccc(N2CCOCC2)c2nonc12 | 3 | 5 | 10 | 0 | -4 | 1
C=C(C)Cn1c(NCCC)nc2c1c(=O)n(C)c(=O)n2C | . | -5 | 4 | -1 | -26 | 0
NS(=O)(=O)c1ccc(CNC(=O)/C=C/c2c(F)cccc2Cl)cc1 | 70* | -5 | 6 | -1 | . | -1
CCOC(=O)c1cccc(NC(=O)c2ccc(NC(=O)c3ccco3)cc2)c1 | . | 16* | -2 | -2 | 1 | -3
COC(CNC(=O)C1CC(=O)N(CCc2ccc(C)cc2)C1)OC (stereo not given) | -3 | 9 | 6 | -1 | . | 1
CC1(C)Cc2cccc(OCC(=O)OCC(=O)NCc3ccccc3)c2O1 | -1 | -7 | 8 | -3 | 10 | 0
CC(CNC(=O)c1ccccc1[N+](=O)[O-])NC(=O)c1ccccc1[N+](=O)[O-] (stereo not given) | 4 | 1 | . | 1 | . | 2
COc1ccc(Cl)cc1NC(=O)CCc1nnc2ccc(N3CCC4(CC3)OCCO4)nn12 | -2 | -1 | -1 | -3 | -3 | -3
COc1ccc(CCNC(=O)c2nn(C)c3c2CS(=O)(=O)c2ccccc2-3)cc1OC | -3 | 1 | . | -2 | 6 | .
O=C(O)/C=C/C(=O)c1ccc2c(c1)CCc1ccccc1-2 | -3 | -10 | -5 | 1 | 144* | 8
